Data on 26 molecules can be found in ChEMBL document CHEMBL4219127, “Structural design, synthesis and substituent effect of hydrazone-N-acylhydrazones reveal potent immunomodulatory agents” (Bioorg Med Chem, 2018).

Structures are written as SMILES. pIC50: −log10 of the molar value. Activity calls are given as the source filed them. The rule behind the calls is not given here.

Data set [1] is described as follows: Cytotoxicity against BALB/c mouse J774 cells assessed as reduction in cell viability after 72 hrs by alamarBlue assay. The data set is classed as cell-based. Put shortly: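 J774 murine macrophages, 1×10^4 cells/well in DMEM + 10% FBS, pre-incubated 24 h at 37°C, 5% CO2; compounds 100–0.41 μM in triplicate for 72 h. AlamarBlue added for 4 h, absorbance at 570 and 600 nm; gentian violet positive control. CC50 from three independent experiments.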

The test system of the next data set is J774. Briefly: Antiinflammatory activity in BALB/c mouse J774 cells assessed as inhibition of LPS/IFNgamma-induced nitric oxide production at 20 uM after 24 hrs by Griess method relative to control. The data set is classed as functional. The following applies: J774, 24 h. In short, it runs like this:
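J774 macrophages, 2×10^5 cells/well in DMEM + 10% FBS, allowed to settle 2 h at 37°C, 5% CO2; stimulated with LPS (E. coli 0111:B4, 500 ng/mL) plus IFNγ (5 ng/mL) with compound present (primary screen at 20 μM). Nitrite measured by Griess in supernatants at 24 h; % inhibition against stimulated untreated control.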

For data set [2], the system named is Splenocyte. Kind of data set: Immunomodulatory activity in BALB/c mouse splenocytes assessed as inhibition of concanavalin A-induced lymphocyte proliferation by measuring [3H]-thymidine uptake after 48 to 72 hrs by scintillation counting analysis. The data set is classed as functional, cell-based. In short, it runs like this: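 BALB/c splenocytes at 1×10^6 cells/well, in triplicate, stimulated with Con A (2 μg/mL) or anti-CD3/CD28 beads (1:1 bead:cell) with compound at 12–0.04 μM. After 48 h, 1 μCi 3H-thymidine added for a further 18 h; scintillation counting. Proliferation as % uptake versus untreated; dexamethasone control. IC50 from three independent experiments.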

A further data set relates to Mus musculus. Kind of data set: Antiinflammatory activity in carrageenan-induced BALB/c mouse peritonitis model assessed as reduction in number of neutrophils in peritoneal fluid at 80 mg/kg, ip pretreated for 1 hr followed by carrageenan challenge measured after 4 hrs by hematoxylin and eosin staining-based assay relative to control. The data set is classed as functional. Put shortly:
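Male BALB/c mice were dosed orally with compound (20 or 80 mg/kg) or vehicle; indomethacin 80 mg/kg was given ip. One hour later, carrageenan (250 µL of 1.0 mg/mL) was injected ip. Peritoneal lavage with 2 mL saline at 4 h. Total leukocytes counted in Neubauer chamber with Trypan blue; neutrophils by blinded 200-cell differential on H&E-stained cytospins.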

Data set [3] has as its system Splenocyte. Kind of data set: Antiinflammatory activity in BALB/c mouse splenocytes assessed as inhibition of concanavalin A-induced IL-2 level at 1 uM after 48 hrs by ELISA. The data set is classed as functional, cell-based. Put shortly:
(§1)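 Splenocytes from BALB/c mice at 5×10^6 cells/well in DMEM, stimulated with Con A 5 µg/mL, with compound at 10, 5 and 2.5 µM. Cell-free supernatants collected at 48 h and stored at -80 °C. IL-2, IL-4, IL-10, IL-17 and IFNγ measured by sandwich ELISA. Dexamethasone control at 10 µM (1.0 µM for IL-2). Mean±S.E.M. from one of two experiments.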

The subject of data set [4] is Splenocyte. Kind of data set: Antiinflammatory activity in BALB/c mouse splenocytes assessed as inhibition of concanavalin A-induced IL-4 level at 10 uM after 48 hrs by ELISA. The data set is classed as functional, cell-based. Put shortly:
as §1

Data set [5] relates to Splenocyte. Briefly: Antiinflammatory activity in BALB/c mouse splenocytes assessed as inhibition of concanavalin A-induced IL-10 level at 10 uM after 48 hrs by ELISA. The data set is classed as functional, cell-based. Put shortly:
as §1

For data set [6], the system named is Splenocyte. Kind of data set: Antiinflammatory activity in BALB/c mouse splenocytes assessed as inhibition of concanavalin A-induced IL-17A level at 10 uM after 48 hrs by ELISA. The data set is classed as functional, cell-based. In short, it runs like this:
as §1

The test system of data set [7] is Splenocyte. Kind of data set: Antiinflammatory activity in BALB/c mouse splenocytes assessed as inhibition of concanavalin A-induced IFN-gamma level at 10 uM after 48 hrs by ELISA. The data set is classed as functional, cell-based. Put shortly: as §1

`COc1cc(C(=O)N/N=C(C)/C=N/Nc2ccc([N+](=O)[O-])cc2)ccc1O`: the CC50 at 72 h in data set [1] is > 100 µM. For the same molecule, in the data set with J774, the inhibition at 20 µM was found to be 6.6%. For the same molecule, the pIC50 with Splenocyte [2] is 5.29.
The corresponding values for `CC(/C=N/Nc1ccc([N+](=O)[O-])cc1)=N\NC(=O)c1ccccc1` are > 100 µM, 31.4% and < 4.92.
With `CC(/C=N/Nc1ccc([N+](=O)[O-])cc1)=N\NC(=O)c1ccccc1Nc1ccccc1`, the cytotoxic concentration (CC50) at 72 h in data set [1] is > 100 µM. Further, the inhibition at 20 µM in the data set with J774 was 14.1%.
For `COc1ccc(C(=O)N/N=C(C)/C=N/Nc2ccc([N+](=O)[O-])cc2)cc1`, the CC50 at 72 h in [1] is > 100 µM. Moreover, the inhibition at 20 µM with J774 worked out at 7.5%. For the same molecule, in the data set with Splenocyte [2], the negative-log IC50 (pIC50) was < 4.92.
Taken in the same sequence, the figures for `CC(/C=N/Nc1ccc([N+](=O)[O-])cc1)=N\NC(=O)c1ccccc1N` were 29.8 µM, 39.3% and 5.31.
Taken in the same sequence, the figures for `CC(/C=N/Nc1ccc([N+](=O)[O-])cc1)=N\NC(=O)c1ccc([N+](=O)[O-])cc1` were > 100 µM, 39.1% and 6.01.
Taken in the same sequence, the figures for `CC(/C=N/Nc1ccc([N+](=O)[O-])cc1)=N\NC(=O)c1ccc(C(C)(C)C)cc1` were > 100 µM, 4.8% and < 4.92.
`CC(/C=N/Nc1ccc([N+](=O)[O-])cc1)=N\NC(=O)c1ccccc1Cl`: in [1], the CC50 at 72 h was > 100 µM. Besides, in the data set on J774, the inhibition at 20 µM is 39.4%. The pIC50 with Splenocyte [2] was < 4.92.
Taken in the same sequence, the figures for `CC(/C=N/Nc1ccc([N+](=O)[O-])cc1)=N\NC(=O)c1ccccc1Oc1ccccc1` were > 100 µM, 5.5% and < 4.92.
Consider `CC(/C=N/N(C)c1ccc([N+](=O)[O-])cc1)=N\NC(=O)c1cc([N+](=O)[O-])cc([N+](=O)[O-])c1`, for which the CC50 at 72 h in [1] came to 39 µM. The inhibition at 20 µM in the data set with J774 amounted to 51%. The pIC50 with Splenocyte [2] was 5.95.
Taken in the same sequence, the figures for `CC(/C=N/Nc1ccc([N+](=O)[O-])cc1)=N\NC(=O)c1ccc(Cl)cc1` were 63.9 µM, 23% and 5.38.
In the case of `COc1ccc2c(c1)c(CC(=O)O)c(C)n2C(=O)c1ccc(Cl)cc1` [INDOMETHACIN], the inhibition in vivo at 80 mg/kg in the data set on Mus musculus was determined as 35.9%.
In the case of `C[C@@H]1C[C@H]2[C@@H]3CCC4=CC(=O)C=C[C@]4(C)[C@@]3(F)[C@@H](O)C[C@]2(C)[C@@]1(O)C(=O)CO` [DEXAMETHASONE], the half-maximal cytotoxic concentration (CC50) at 72 h in data set [1] came out at 91.1 µM. Moreover, the inhibition at 20 µM in the data set on J774 was found to be 69.8%. In addition, the pIC50 in the data set with Splenocyte [2] was 9.00. The inhibition entry in the data set with Splenocyte [3], in the data set on Splenocyte [4], with Splenocyte [5], in the data set on Splenocyte [6] and in the data set with Splenocyte [7] was “Active” each time.
As for `CC(/C=N/Nc1ccc([N+](=O)[O-])cc1)=N\NC(=O)c1ccc(O)cc1`, the cytotoxic concentration (CC50) at 72 h in [1] came to 51 µM. For the same molecule, the inhibition at 20 µM in the data set on J774 came to 43.8%. Also, the pIC50 with Splenocyte [2] is 5.82.
Taken in the same sequence, the figures for `CC(/C=N/Nc1ccc([N+](=O)[O-])cc1)=N\NC(=O)c1ccc(C(F)(F)F)cc1` were 78.7 µM, 18.7% and < 4.92.
The corresponding values for `CC(/C=N/Nc1ccc([N+](=O)[O-])cc1)=N\NC(=O)c1cccc(C)c1` are > 100 µM, 9.3% and < 4.92.
The corresponding values for `CC(/C=N/Nc1ccc([N+](=O)[O-])cc1)=N\NC(=O)c1ccccc1C` are > 100 µM, 21.9% and 5.22.
As to `CC(/C=N/Nc1ccc([N+](=O)[O-])cc1)=N\NC(=O)c1ccccc1F`, in [1], the CC50 at 72 h was > 100 µM. Also, the inhibition at 20 µM in the data set on J774 came out at 5.3%. In addition, in the data set on Splenocyte [2], the pIC50 is < 4.92.
On to `CC(/C=N/Nc1ccc([N+](=O)[O-])cc1)=N\NC(=O)c1ccc(N(C)C)cc1`, for which the CC50 at 72 h in data set [1] is > 100 µM. In the data set with J774, the inhibition at 20 µM is 25.6%. Also, in the data set on Splenocyte [2], the pIC50 was < 4.92.
Taken in the same sequence, the figures for `CC(/C=N/N(C)c1ccc([N+](=O)[O-])cc1)=N\NC(=O)c1ccccc1O` were 31.5 µM, 41% and 5.51.
On to `CN(C)c1ccc(C(=C2C=CC(=[N+](C)C)C=C2)c2ccc(N(C)C)cc2)cc1` [GENTIAN VIOLET], for which the CC50 at 72 h in data set [1] was 4.1 µM.
On to `CC(/C=N/N(C)c1ccc([N+](=O)[O-])cc1)=N\NC(=O)c1ccc(N)cc1`, for which, in data set [1], the CC50 at 72 h is 51.7 µM. Also, in the data set on J774, the inhibition at 20 µM amounted to 3.6%. Also, the pIC50 with Splenocyte [2] was < 4.92.
`CC(/C=N/Nc1ccc([N+](=O)[O-])cc1)=N\NC(=O)c1ccccc1O`: the CC50 at 72 h in [1] is 29.5 µM. In the data set with J774, the inhibition at 20 µM is 59.7%. Besides, in the data set with Splenocyte [2], the pIC50 is 5.79.
Take `CC(/C=N/Nc1ccc([N+](=O)[O-])cc1)=N\NC(=O)c1ccc(N)cc1`: the CC50 at 72 h in data set [1] came out at 75 µM. The inhibition at 20 µM in the data set with J774 worked out at 12.8%. Also, in the data set with Splenocyte [2], the negative-log IC50 (pIC50) is < 4.92.
Taken in the same sequence, the figures for `CC(/C=N/Nc1ccc([N+](=O)[O-])cc1)=N\NC(=O)c1ccc2c(c1)OCO2` were > 100 µM, 23.2% and < 4.92.
The corresponding values for `CC(/C=N/Nc1ccc([N+](=O)[O-])cc1)=N\NC(=O)c1ccccc1I` are 40 µM, 56.8% and 5.53.
